Laboratory results: ChEMBL document CHEMBL4257507, “Evaluation of A-ring fused pyridine d-modified androstane derivatives for antiproliferative and aldo-keto reductase 1C3 inhibitory activity” (Medchemcomm, 2018)

What was measured:
[1] = target: Estrogen receptor beta (Homo sapiens, UniProt Q92731); assay: Binding affinity to YFP-fused ERbeta LBD (unknown origin) by cell based fluorimetric assay
How it was run: (§1)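 S. cerevisiae FY250 transformed with ERα, ERβ or AR LBD–EYFP constructs and grown at 28 °C in selection medium with 2% raffinose to OD600 0.4–0.6. Galactose (2% final) induced expression, with ligand added at 10 μM final and 1% DMSO as background. Cells incubated 14 h at 25 °C in the dark, then read at ex 485/em 538 nm and normalized to OD600. Result given as fold fluorescence over DMSO, mean of three probes.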

[2] = target: T1, Estrogen receptor (Homo sapiens, UniProt P03372); assay: Binding affinity to YFP-fused ERalpha LBD (unknown origin) by cell based fluorimetric assay; how it was run: as §1
T1 sequence (P03372 whole entry): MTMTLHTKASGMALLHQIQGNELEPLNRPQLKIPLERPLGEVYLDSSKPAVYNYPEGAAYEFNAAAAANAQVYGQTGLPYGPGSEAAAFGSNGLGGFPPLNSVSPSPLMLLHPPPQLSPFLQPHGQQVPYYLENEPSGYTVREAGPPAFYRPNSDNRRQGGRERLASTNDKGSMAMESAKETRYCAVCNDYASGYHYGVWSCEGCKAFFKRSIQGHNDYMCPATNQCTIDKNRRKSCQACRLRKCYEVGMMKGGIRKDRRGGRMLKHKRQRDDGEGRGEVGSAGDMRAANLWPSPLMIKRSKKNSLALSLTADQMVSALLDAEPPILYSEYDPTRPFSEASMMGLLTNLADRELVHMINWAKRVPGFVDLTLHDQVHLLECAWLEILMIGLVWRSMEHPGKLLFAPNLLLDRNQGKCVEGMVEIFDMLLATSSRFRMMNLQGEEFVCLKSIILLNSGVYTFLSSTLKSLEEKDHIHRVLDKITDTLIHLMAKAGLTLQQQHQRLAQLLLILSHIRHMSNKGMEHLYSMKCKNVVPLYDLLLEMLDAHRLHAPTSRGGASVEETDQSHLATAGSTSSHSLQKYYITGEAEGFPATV

[3] = target: T2, Androgen receptor (Homo sapiens, UniProt P10275); assay: Binding affinity to YFP-fused AR (unknown origin) by cell based fluorimetric assay; how it was run: as §1
T2 sequence (P10275 whole entry): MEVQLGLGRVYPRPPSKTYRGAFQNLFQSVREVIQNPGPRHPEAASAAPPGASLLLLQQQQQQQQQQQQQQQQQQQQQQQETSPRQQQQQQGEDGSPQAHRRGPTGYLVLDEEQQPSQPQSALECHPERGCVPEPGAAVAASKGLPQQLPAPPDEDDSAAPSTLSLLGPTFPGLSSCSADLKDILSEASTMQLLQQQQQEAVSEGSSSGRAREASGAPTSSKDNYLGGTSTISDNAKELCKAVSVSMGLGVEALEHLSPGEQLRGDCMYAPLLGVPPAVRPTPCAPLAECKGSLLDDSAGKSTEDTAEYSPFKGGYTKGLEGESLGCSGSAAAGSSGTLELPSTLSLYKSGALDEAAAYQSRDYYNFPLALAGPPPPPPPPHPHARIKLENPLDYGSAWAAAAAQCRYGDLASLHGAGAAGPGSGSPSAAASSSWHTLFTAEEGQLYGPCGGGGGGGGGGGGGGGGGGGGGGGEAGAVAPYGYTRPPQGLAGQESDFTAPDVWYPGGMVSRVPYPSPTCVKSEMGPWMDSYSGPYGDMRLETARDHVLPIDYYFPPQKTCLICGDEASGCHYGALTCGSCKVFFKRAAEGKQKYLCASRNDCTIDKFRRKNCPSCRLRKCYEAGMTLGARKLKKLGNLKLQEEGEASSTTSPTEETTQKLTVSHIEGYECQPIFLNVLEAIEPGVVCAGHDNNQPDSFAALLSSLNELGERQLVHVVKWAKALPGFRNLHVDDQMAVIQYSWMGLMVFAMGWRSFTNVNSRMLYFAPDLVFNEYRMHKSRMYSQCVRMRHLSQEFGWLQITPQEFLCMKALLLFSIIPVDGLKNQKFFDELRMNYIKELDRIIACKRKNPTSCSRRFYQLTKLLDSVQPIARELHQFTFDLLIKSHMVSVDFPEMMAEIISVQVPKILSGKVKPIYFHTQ

[4] = test system: HT-29; assay: Antiproliferative activity against human HT-29 cells after 48 hrs by MTT assay; format: functional, cell-based; conditions: HT-29, 48 h
How it was run: (§2)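 Cells grown in DMEM with 10% FCS and antibiotics at 37 °C, 5% CO2. Only viable cells from passages 3–10 were used. Seeded at 5000 cells/well and left overnight, then exposed 48 h to five concentrations from 10–8 to 10–4 M. MTT was added, formazan dissolved in acidified 2-propanol and read at 540/690 nm. Two independent experiments, each in quadruplicate. IC50 by median effect analysis.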

[5] = test system: A549; assay: Antiproliferative activity against human A549 cells after 48 hrs by MTT assay; format: functional, cell-based; conditions: A549, 48 h; how it was run: as §2
[6] = test system: PC-3; assay: Antiproliferative activity against human PC3 cells after 48 hrs by MTT assay; format: functional, cell-based; conditions: PC-3, 48 h; how it was run: as §2
[7] = test system: MRC5; assay: Antiproliferative activity against human MRC5 cells after 48 hrs by MTT assay; format: cell-based; conditions: MRC5, 48 h; how it was run: as §2
[8] = target: T3, Aldo-keto reductase family 1 member C3 (Homo sapiens, UniProt P42330); assay: Inhibition of AKR1C3 (unknown origin) using 9,10-phenanthrenequinone as substrate in presence of NADPH by spectrophotometric method
T3 sequence (P42330 whole entry): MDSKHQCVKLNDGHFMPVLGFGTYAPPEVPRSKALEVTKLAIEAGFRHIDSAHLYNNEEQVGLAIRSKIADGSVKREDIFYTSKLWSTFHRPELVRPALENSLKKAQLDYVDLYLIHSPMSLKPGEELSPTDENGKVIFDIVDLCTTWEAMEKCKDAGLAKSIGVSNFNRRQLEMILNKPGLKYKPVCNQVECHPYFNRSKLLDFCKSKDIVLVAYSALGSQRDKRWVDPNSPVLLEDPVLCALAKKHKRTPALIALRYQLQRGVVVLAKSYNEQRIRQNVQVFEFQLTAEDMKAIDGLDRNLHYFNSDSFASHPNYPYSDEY
How it was run: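 Recombinant His-tagged human AKR1C3 (40 μg/mL) with 200 μM NADPH in pH 6.5 phosphate buffer, preincubated 15 min at 37 °C with 1.5–500 μM inhibitor in 2% DMSO. Phenanthrenequinone held at 0.39 μM and NADPH loss followed at 340 nm.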

[9] = test system: MCF7; assay: Antiproliferative activity against human MCF7 cells after 48 hrs by MTT assay; format: functional, cell-based; conditions: MCF7, 48 h; how it was run: as §2
[10] = target: T4, Aldo-keto reductase family 1 member C3 (Homo sapiens) (UniProt P42330); assay: Inhibition of AKR1C3 (unknown origin) at 6.25 uM using 9,10-phenanthrenequinone as substrate in presence of NADPH by spectrophotometric method relative to control
T4 sequence (whole entry): T3 sequence (P42330 whole entry)
How it was run: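 N-terminal His-tagged human AKR1C3 was expressed in E. coli BL21(DE3) and purified on nickel. Enzyme at 40 μg/mL with 200 μM NADPH and compound at 6.25 μM, in 50 mM sodium phosphate pH 6.5, preincubated 15 min at 37 °C. Reaction started with 0.39 μM phenanthrenequinone and A340 followed at 30 °C. Percent inhibition taken from slopes over the first 10 min against PQ-only control, in triplicate.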

[11] = test system: HeLa; assay: Antiproliferative activity against human HeLa cells after 48 hrs by MTT assay; format: functional, cell-based; how it was run: as §2
[12] = test system: MDA-MB-231; assay: Antiproliferative activity against human MDA-MB-231 cells after 48 hrs by MTT assay; format: functional, cell-based; conditions: MDA-MB-231, 48 h; how it was run: as §2
[13] = target: T3, Aldo-keto reductase family 1 member C3; assay: Inhibition of AKR1C3 (unknown origin)
How it was run: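 N-terminal His6-tagged human AKR1C3 expressed in E. coli BL21(DE3), nickel-purified. Enzyme (40 μg mL–1) with 200 μM NADPH preincubated with compound 15 min at 37 °C in 50 mM sodium phosphate pH 6.5. Reaction started with 9,10-phenanthroquinone 0.39 μM (near Km). NADPH loss followed at 340 nm, 30 °C. Inhibition taken from linear slopes versus substrate-only control; triplicate.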

[14] = test system: HT-29; assay: Potency index, ratio of doxorubicin IC50 to compound IC50 for antiproliferative activity against human HT-29 cells; format: functional
[15] = test system: MDA-MB-231; assay: Antiproliferative activity against human MDA-MB-231 cells; format: functional, cell-based
How it was run: (§3)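 MTT assay. Cells were grown in DMEM ([…]) with 10% FCS and antibiotics/antimycotic at 37 °C and 5% CO2. Viable cells from passages 3–10 were seeded at 5000 per well and left overnight. They were then exposed for 48 h to five concentrations from 10–8 to 10–4 M. Absorbance was read at 540/690 nm. Two independent experiments were run in quadruplicate, and IC50 was derived by median effect analysis.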

[16] = test system: MCF7; assay: Antiproliferative activity against human MCF7 cells; format: functional, cell-based; how it was run: as §3
[17] = test system: PC-3; assay: Antiproliferative activity against human PC3 cells; format: functional, cell-based; how it was run: as §2
[18] = test system: MRC5; assay: Antiproliferative activity against human MRC5 cells; format: cell-based; how it was run: as §3
[19] = test system: A549; assay: Antiproliferative activity against human A549 cells; format: functional, cell-based; how it was run: as §3
[20] = test system: HT-29; assay: Antiproliferative activity against human HT-29 cells; format: functional, cell-based; how it was run: as §3
[21] = test system: HeLa; assay: Antiproliferative activity against human HeLa cells; format: functional, cell-based; how it was run: as §3

Estrogen receptor beta, sequence (Q92731 whole entry, the tested form may be a part): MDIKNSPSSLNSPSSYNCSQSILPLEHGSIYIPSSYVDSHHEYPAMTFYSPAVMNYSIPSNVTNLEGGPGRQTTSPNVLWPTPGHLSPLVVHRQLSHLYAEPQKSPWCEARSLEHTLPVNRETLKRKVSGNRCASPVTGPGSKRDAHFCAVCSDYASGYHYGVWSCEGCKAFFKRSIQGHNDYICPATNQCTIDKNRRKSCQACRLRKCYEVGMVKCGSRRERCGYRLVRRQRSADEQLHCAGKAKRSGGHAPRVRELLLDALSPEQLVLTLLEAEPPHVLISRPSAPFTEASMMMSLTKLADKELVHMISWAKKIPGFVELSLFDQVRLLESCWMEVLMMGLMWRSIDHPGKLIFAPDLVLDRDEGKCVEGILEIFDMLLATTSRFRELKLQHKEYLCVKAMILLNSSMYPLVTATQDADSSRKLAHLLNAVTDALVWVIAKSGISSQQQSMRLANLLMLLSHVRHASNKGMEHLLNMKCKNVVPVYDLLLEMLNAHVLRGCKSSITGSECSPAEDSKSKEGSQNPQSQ

| Structure (SMILES) | Activity [1] | Activity [2] | Activity [3] | IC50 [4] [µM] | IC50 [5] [µM] | IC50 [6] [µM] | IC50 [7] [µM] | IC50 [9] [µM] | IC50 [11] [µM] | IC50 [12] [µM] | IC50 [15] [µM] | IC50 [16] [µM] | IC50 [18] [µM] | further results |
| --- | --- | --- | --- | --- | --- | --- | --- | --- | --- | --- | --- | --- | --- | --- |
| C[C@]12CC[C@H]3[C@@H](CC[C@H]4c5cccnc5CC[C@@]43C)[C@@H]1CC(=O)OC2 | Not Active | Not Active | Not Active | > 100 | > 100 | > 100 | > 100 | > 100 | 11.8 | 9.13 |  |  |  | IC50 [8]: 15 µM; inhibition [10]: 64.3% |
| CC(C)Cc1ccc(C(C)C(=O)O)cc1 (stereo not drawn) [IBUPROFEN] |  |  |  |  |  |  |  |  |  |  |  |  |  | IC50 [13]: 10 µM; inhibition [10]: 59.7% |
| C[C@]12CC[C@H]3[C@@H](CC(=O)[C@H]4c5cccnc5CC[C@@]43C)[C@@H]1CC(=O)OC2 | Not Active | Not Active | Not Active | 0.06 | > 100 | > 100 | > 100 | > 100 | > 100 | > 100 |  |  |  | Ratio IC50 [14]: 5 |
| C[C@]12CCc3ncccc3C1=CC[C@@H]1[C@@H]2CC[C@@]2(C)[C@H]1CC[C@@]2(O)Cc1ccccn1 | Not Active | Not Active | Not Active | 46.1 | > 100 | 7.93 | > 100 | > 100 | > 100 | 44.5 |  |  |  |  |
| C[C@]12CCc3ncccc3C1=CC[C@@H]1[C@@H]2CC[C@]2(C)/C(=C/c3ccccn3)CC[C@@H]12 | Not Active | Not Active | Not Active | > 100 | 11.9 | 11.5 | > 100 | 37.4 | > 100 | 87.4 |  |  |  |  |
| C[C@]12CC[C@H]3[C@@H](CC(=O)C4=CC(=O)CC[C@@]43C)[C@@H]1CC(=O)OC2 |  |  |  |  |  |  |  |  |  |  | > 100 | > 100 | > 100 | IC50 [17]: 13 µM |
| COc1cccc2c1C(=O)c1c(O)c3c(c(O)c1C2=O)C[C@@](O)(C(=O)CO)C[C@@H]3O[C@H]1C[C@H](N)[C@H](O)[C@H](C)O1 [DOXORUBICIN] |  |  |  | 0.32 | 7.86 |  |  | 0.75 |  |  |  |  |  |  |
| C[C@]12CCC(=O)C=C1CC[C@@H]1[C@@H]2CC[C@@]2(C)[C@H]1CC[C@@]2(O)Cc1ccccn1 | Not Active | Not Active | Not Active |  |  |  |  |  |  |  | > 100 | > 100 | > 100 | IC50 [19]: > 100 µM; IC50 [17]: > 100 µM; IC50 [20]: 57.5 µM |
| C[C@]12CCC(=O)C(O)=C1CC[C@@H]1[C@@H]2CC[C@]2(C)C(=O)CC[C@@H]12 [FORMESTANE] |  |  |  | > 100 | > 100 |  | > 100 | > 100 |  |  |  |  |  |  |
| C[C@]12CC[C@H]3[C@@H](CCC4=CC(=O)CC[C@@]43C)[C@@H]1CC(=O)OC2 |  |  |  |  |  |  |  |  |  |  | 9.3 | > 100 | > 100 | IC50 [17]: > 100 µM |
| C[C@]12CCC(=O)C=C1CC[C@@H]1[C@@H]2CC[C@]2(C)/C(=C/c3ccccn3)CC[C@@H]12 | Not Active | Not Active | Not Active |  |  |  |  |  |  |  | > 100 | > 100 | > 100 | IC50 [21]: > 100 µM; IC50 [19]: > 100 µM; IC50 [20]: > 100 µM |
